ChEMBL document CHEMBL1157311, “Aurilides B and C, cancer cell toxins from a Papua New Guinea collection of the marine cyanobacterium Lyngbya majuscula” (2006)
The source made the active and inactive calls.

How the values were obtained:
SNB-75 = experiment: Growth inhibition of human SNB75 cells; type: functional
LOX IMVI = experiment: Growth inhibition of human LOX IMVI cells; type: functional
SF-539 = experiment: Growth inhibition of human SF539 cells; type: functional
UACC-62 = experiment: Growth inhibition of human UACC62 cells; type: functional
[1] = Growth inhibition of human RPMI8266 cells; type: functional
SK-MEL-28 = experiment: Growth inhibition of human SK-MEL-28 cells; type: functional
786-0 = experiment: Growth inhibition of human 786-0 cells; type: functional
[2] = Growth inhibition of human OVACR4 cells; type: functional
K562 = experiment: Growth inhibition of human K562 cells; type: functional
A10 = experiment: Disruption of microfilament in rat A10 cells at 2.9 uM after 24 hrs by rhodamine-phalloidin assay; type: functional, cell-based
Summary of the method: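 A-10 smooth muscle cells grown on glass coverslips in BME with 10% fetal calf serum and exposed 24 h. Fixed in 3% paraformaldehyde, permeabilised with 0.2% Triton X-100, reduced with NaBH4, then stained 45 min with 100 nM TRITC-phalloidin for actin and with DAPI for DNA. Microfilament network scored by fluorescence microscopy.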

HT-29 = experiment: Growth inhibition of human HT29 cells; type: functional
U-251 = experiment: Growth inhibition of human U251 cells; type: functional
SK-MEL-2 = experiment: Growth inhibition of human SK-MEL-2 cells; type: functional
DU-145 = experiment: Growth inhibition of human DU145 cells; type: functional
UO-31 = experiment: Growth inhibition of human UO31 cells; type: functional
KM12 = experiment: Growth inhibition of human KM12 cells; type: functional
PC-3 = experiment: Growth inhibition of human PC3 cells; type: functional
T47D = experiment: Growth inhibition of human T47D cells; type: functional
IGROV-1 = experiment: Growth inhibition of human IGROV1 cells; type: functional
MDA-MB-231 = experiment: Growth inhibition of human MDA-MB-231 cells; type: functional
HCC 2998 = experiment: Growth inhibition of human HCC2998 cells; type: functional
[3] = Growth inhibition of human […] cells; type: functional
[4] = Growth inhibition of human OVACR5 cells; type: functional
NCI-H226 = experiment: Growth inhibition of human NCI-H226 cells; type: functional
HCT-116 = experiment: Growth inhibition of human HCT116 cells; type: functional
HOP-92 = experiment: Growth inhibition of human HOP92 cells; type: functional
CAKI-1 = experiment: Growth inhibition of human CAKI1 cells; type: functional
ACHN = experiment: Growth inhibition of human ACHN cells; type: functional
NCI-H460 [5] = experiment: Cytotoxicity against human NCI-H460 cells after 48 hrs by MTT assay; type: functional; details: NCI-H460, 48 h, read-out: LC50 (the source's name)
Summary of the method: (§1)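 Cells seeded at 6000/well and grown 24 h, then given test chemicals dissolved in DMSO and diluted in serum-free medium (DMSO under 0.5% final). Viability read by MTT reduction after 48 h exposure; LC50 reported. Method follows Alley et al.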

UACC-257 = experiment: Growth inhibition of human UACC257 cells; type: functional
BT-549 = experiment: Growth inhibition of human BT549 cells; type: functional
MOLT-4 = experiment: Growth inhibition of human MOLT4 cells; type: functional
Hs-578T = experiment: Growth inhibition of human HS578T cells; type: functional
SK-OV-3 = experiment: Growth inhibition of human SKOV3 cells; type: functional
HOP-62 = experiment: Growth inhibition of human HOP62 cells; type: functional
SNB-19 = experiment: Growth inhibition of human SNB19 cells; type: functional
SK-MEL-5 = experiment: Growth inhibition of human SK-MEL-5 cells; type: functional
NCI-H322M = experiment: Growth inhibition of human NCI-H322M cells; type: functional
A549 = experiment: Growth inhibition of human A549 cells; type: functional
SN12C = experiment: Growth inhibition of human SN12C cells; type: functional
NCI-H522 = experiment: Growth inhibition of human NCI-H522 cells; type: functional
SF-295 = experiment: Growth inhibition of human SF295 cells; type: functional
NCI-H460 [6] = experiment: Growth inhibition of human NCI-H460 cells; type: functional; details: read-out: pLC50 (the source's name) (converted)
COLO 205 = experiment: Growth inhibition of human COLO205 cells; type: functional
[7] = Growth inhibition of human HL60(TB) cells; type: functional, HL-60(TB)
SF-268 = experiment: Growth inhibition of human SF268 cells; type: functional
NCI/ADR-RES = experiment: Growth inhibition of human NCI/ADR-RES cells; type: functional
EKVX = experiment: Growth inhibition of human EKVX cells; type: functional
HCT-15 = experiment: Growth inhibition of human HCT15 cells; type: functional
M14 = experiment: Growth inhibition of human M14 cells; type: functional
MDA-MB-435 = experiment: Growth inhibition of human MDA-MB-435 cells; type: functional
MCF7 = experiment: Growth inhibition of human MCF7 cells; type: functional
SR = experiment: Growth inhibition of human SR cells; type: functional
[8] = Growth inhibition of human OVACR3 cells; type: functional
[9] = Cytotoxicity against mouse Neuro2a cells after 48 hrs by MTT assay; type: functional; details: N2a, read-out: LC50 (the source's name); summary of the method: as §1
NCI-H23 = experiment: Growth inhibition of human NCI-H23 cells; type: functional
SW-620 = experiment: Growth inhibition of human SW620 cells; type: functional; details: read-out: pLC50 (the source's name) (converted)
TK-10 = experiment: Growth inhibition of human TK10 cells; type: functional
[10] = read-out: pLC50 (the source's name) (converted)

CC/C=C(\C)[C@H]1OC(=O)[C@H](C)N(C)C(=O)[C@H](C(C)C)NC(=O)CN(C)C(=O)[C@H]([C@H](C)CC)N(C)C(=O)[C@H](C(C)C)NC(=O)[C@@H]([C@@H](C)CC)OC(=O)/C(C)=C/C[C@H](O)[C@@H]1C [AURILIDE B]
0.794 µM: CC50 (SF-268; [10])
0.219 µM: GI50 (SK-MEL-5)
58.9 µM: CC50 (HOP-92; [10])
< 0.01 µM: TGI (SNB-75; read-out: pTGI) | GI50 (LOX IMVI) | GI50 (SF-539) | CC50 (SF-539; [10]) | TGI (SF-539; read-out: pTGI) | GI50 (UACC-62) | TGI (UACC-62; read-out: pTGI) | GI50 [1] | TGI ([1]; read-out: pTGI) | GI50 (SK-MEL-28) | TGI (SK-MEL-28; read-out: pTGI) | GI50 (786-0) | CC50 (786-0; [10]) | TGI (786-0; read-out: pTGI) | GI50 [2] | TGI ([2]; read-out: pTGI) | GI50 (K562) | TGI (K562; read-out: pTGI) | GI50 (HT-29) | GI50 (U-251) | TGI (U-251; read-out: pTGI) | GI50 (SK-MEL-2) | TGI (SK-MEL-2; read-out: pTGI) | GI50 (DU-145) | CC50 (DU-145; [10]) | TGI (DU-145; read-out: pTGI) | GI50 (UO-31) | CC50 (UO-31; [10]) | TGI (UO-31; read-out: pTGI) | GI50 (KM12) | GI50 (PC-3) | CC50 (PC-3; [10]) | TGI (PC-3; read-out: pTGI) | GI50 (T47D) | GI50 (IGROV-1) | TGI (IGROV-1; read-out: pTGI) | GI50 (MDA-MB-231) | TGI (MDA-MB-231; read-out: pTGI) | GI50 (HCC 2998) | CC50 (HCC 2998; [10]) | TGI (HCC 2998; read-out: pTGI) | GI50 [3] | TGI ([3]; read-out: pTGI) | GI50 [4] | CC50 [4, 10] | TGI ([4]; read-out: pTGI) | GI50 (NCI-H226) | CC50 (NCI-H226; [10]) | TGI (NCI-H226; read-out: pTGI) | GI50 (HCT-116) | CC50 (HCT-116; [10]) | TGI (HCT-116; read-out: pTGI) | GI50 (HOP-92) | TGI (HOP-92; read-out: pTGI) | GI50 (CAKI-1) | TGI (CAKI-1; read-out: pTGI) | GI50 (ACHN) | GI50 (UACC-257) | CC50 (UACC-257; [10]) | TGI (UACC-257; read-out: pTGI) | GI50 (BT-549) | GI50 (MOLT-4) | CC50 (MOLT-4; [10]) | TGI (MOLT-4; read-out: pTGI) | GI50 (SK-OV-3) | GI50 (HOP-62) | CC50 (HOP-62; [10]) | TGI (HOP-62; read-out: pTGI) | GI50 (SNB-19) | GI50 (NCI-H322M) | TGI (NCI-H322M; read-out: pTGI) | GI50 (A549) | CC50 (A549; [10]) | TGI (A549; read-out: pTGI) | GI50 (SN12C) | GI50 (NCI-H522) | TGI (NCI-H522; read-out: pTGI) | GI50 (SF-295) | TGI (SF-295; read-out: pTGI) | GI50 (COLO 205) | GI50 ([7]; HL-60) | CC50 ([7]; HL-60, read-out: pLC50 (the source's name) (converted)) | TGI ([7]; HL-60, read-out: pTGI) | GI50 (SF-268) | GI50 (NCI/ADR-RES) | CC50 (NCI/ADR-RES; [10]) | TGI (NCI/ADR-RES; read-out: pTGI) | GI50 (EKVX) | CC50 (EKVX; [10]) | TGI (EKVX; read-out: pTGI) | GI50 (HCT-15) | GI50 (M14) | CC50 (M14; [10]) | TGI (M14; read-out: pTGI) | GI50 (MDA-MB-435) | TGI (MDA-MB-435; read-out: pTGI) | GI50 (MCF7) | GI50 (SR) | CC50 (SR; [10]) | TGI (SR; read-out: pTGI) | GI50 [8] | TGI ([8]; read-out: pTGI) | GI50 (NCI-H23) | CC50 (NCI-H23; [10]) | TGI (NCI-H23; read-out: pTGI) | GI50 (TK-10) | CC50 (TK-10; [10]) | TGI (TK-10; read-out: pTGI)
0.0199 µM: TGI (SNB-19; read-out: pTGI (converted))
0.49 µM: TGI (SK-MEL-5; read-out: pTGI (converted))
38.9 µM: CC50 (SK-OV-3; [10])
19.1 µM: TGI (MCF7; read-out: pTGI (converted))
3.02 µM: CC50 (SK-MEL-5; [10])
> 100 µM: CC50 [1, 10] | CC50 (SK-MEL-28; [10]) | CC50 [2, 10] | CC50 (HT-29; [10]) | TGI (HT-29; read-out: pTGI) | CC50 (SK-MEL-2; [10]) | CC50 (KM12; [10]) | TGI (KM12; read-out: pTGI) | CC50 (T47D; [10]) | CC50 (IGROV-1; [10]) | CC50 (ACHN; [10]) | CC50 (Hs-578T; [10]) | CC50 (SNB-19; [10]) | CC50 (NCI-H522; [10]) | CC50 (SF-295; [10]) | CC50 (COLO 205; [10]) | TGI (COLO 205; read-out: pTGI) | CC50 (HCT-15; [10]) | CC50 (MCF7; [10]) | CC50 (SW-620)
0.01 µM: CC50 [9]
0.708 µM: TGI (Hs-578T; read-out: pTGI (converted))
active: Activity (A10)
77.6 µM: CC50 (NCI-H460 [6])
0.1 µM: CC50 (K562; [10])
0.04 µM: CC50 (NCI-H460 [5])
83.2 µM: CC50 (SNB-75; [10])
0.17 µM: TGI (HCT-15; read-out: pTGI (converted))
